Laboratory results taken from ChEMBL document CHEMBL3112538, “Novel spirooxindole-pyrrolidine compounds: synthesis, anticancer and molecular docking studies” (2014).
Active and inactive are the calls of the source. The calls are words filed in the database; no cut-off is given here.

Experiments:
[1] = tested on: A549; experiment: Cytotoxicity against human A549 cells at 50 ug/ml by MTT assay; type: functional
Outline: (§1)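 A549 cells (NCIS Pune) grown in DMEM with 10% FBS, 2 mM L-glutamine, penicillin/streptomycin, pH 7.2. 5 × 10^5 cells were seeded with compound at 100, 50 or 25 per mL and kept at 37 °C, 5% CO2. MTT (1 mg/mL, 4 h) was added, formazan dissolved in DMSO and read at 540 nm. IC50 is the mean of three replicate experiments; Duncan test at P = 0.05.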

[2] = tested on: A549; experiment: Cytotoxicity against human A549 cells at 25 ug/ml by MTT assay; type: functional; outline: as §1
[3] = tested on: A549; experiment: Cytotoxicity against human A549 cells by MTT assay; type: functional, cell-based; outline: as §1
[4] = tested on: A549; experiment: Cytotoxicity against human A549 cells at 100 ug/ml by MTT assay; type: functional; outline: as §1
[5] = tested on: A549; experiment: Cytotoxicity against human A549 cells assessed as growth inhibition at 25 ug/ml after 24 hrs by agarose gel electrophoresis; type: functional, cell-based
Outline: (§2)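 A549 cells were exposed to compound for 24 h. 1 × 10^6 cells were pelleted, PBS-washed and lysed at 4 °C for 15 min in 10 mM Tris-HCl pH 7.4 with 10 mM EDTA and 0.5% Triton X-100. Supernatant was treated with proteinase K (60 °C, 60 min) then RNase A (37 °C, 60 min). DNA was isopropanol/NaCl precipitated overnight and run on a 2% agarose gel.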

[6] = tested on: A549; experiment: Induction of apoptosis in human A549 cells at 25 ug/ml after 24 hrs by propidium iodide/FITC staining-based confocal laser scanning microscopy; type: functional, cell-based
Outline: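 Cells were exposed to compound or untreated for 24 h, washed twice in 0.01 M PBS and suspended in binding buffer. They were stained with FITC and PI for 30 min at 4 °C in the dark, pelleted and smeared. Fluorescence was viewed at once by confocal laser scanning microscopy at 400× magnification.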

[7] = tested on: A549; experiment: Induction of apoptosis in human A549 cells assessed as DNA fragmentation at 25 ug/ml after 24 hrs by agarose gel electrophoresis; type: functional, cell-based; outline: as §2

SMILES | inhibition at 50 µg/mL [1] [%] | inhibition at 25 µg/mL [2] [%] | Activity [3] | inhibition at 100 µg/mL [4] [%] | growth inhibition (GI) [5] | Activity [6] | Activity [7]
COc1ccc2[nH]cc(C(=O)[C@]3(C#N)[C@@H](c4ncc[nH]4)CN(C)[C@]34C(=O)Nc3ccc(Br)cc34)c2c1 | 9.9 | 5.1 | Dose-dependent effect | 13.4 | – | – | –
CN1C[C@H](c2ncc[nH]2)[C@@](C#N)(C(=O)c2c[nH]c3ccccc23)[C@@]12C(=O)Nc1ccc(Br)cc12 | 9.8 | 4.4 | Dose-dependent effect | 34.2 | – | – | –
COc1ccc2[nH]cc(C(=O)[C@]3(C#N)[C@@H](c4ncc[nH]4)CN(C)[C@]34C(=O)Nc3ccc([N+](=O)[O-])cc34)c2c1 | 4.3 | 3 | Dose-dependent effect | 6.8 | – | – | –
N#C[C@@]1(C(=O)c2c[nH]c3ccccc23)[C@@H](c2ncc[nH]2)C2CSCN2[C@]12C(=O)Nc1ccc([N+](=O)[O-])cc12 (some centres undefined) | 63.4 | 28 | Dose-dependent effect | 76.8 | – | – | –
COc1ccc2[nH]cc(C(=O)[C@]3(C#N)[C@@H](c4ncc[nH]4)C4CSCN4[C@]34C(=O)Nc3ccc(F)cc34)c2c1 (some centres undefined) | 31.1 | 15.7 | Dose-dependent effect | 56.2 | – | – | –
CN1C(=O)[C@@]2(c3ccccc31)N1CSCC1[C@H](c1ncc[nH]1)[C@@]2(C#N)C(=O)c1c[nH]c2ccccc12 (some centres undefined) | 75.1 | 64.8 | Dose-dependent effect | 87.8 | Active | Active | Active
N#C[C@@]1(C(=O)c2c[nH]c3ccccc23)[C@@H](c2ncc[nH]2)C2CSCN2[C@]12C(=O)Nc1ccc(Br)cc12 (some centres undefined) | 9 | 5.1 | Dose-dependent effect | 15.6 | – | – | –
CN1C[C@H](c2ncc[nH]2)[C@@](C#N)(C(=O)c2c[nH]c3ccccc23)[C@@]12C(=O)Nc1ccccc12 | 6.3 | 3.1 | Dose-dependent effect | 23.2 | – | – | –
COc1ccc2[nH]cc(C(=O)[C@]3(C#N)[C@@H](c4ncc[nH]4)CN(C)[C@]34C(=O)N(C)c3ccccc34)c2c1 | 79.2 | 66.3 | Dose-dependent effect | 85 | – | – | –
CN1C[C@H](c2ncc[nH]2)[C@@](C#N)(C(=O)c2c[nH]c3ccccc23)[C@@]12C(=O)Nc1ccc(F)cc12 | 9 | 4.5 | Dose-dependent effect | 22.2 | – | – | –
CN1C(=O)[C@@]2(c3ccccc31)N(C)C[C@H](c1ncc[nH]1)[C@@]2(C#N)C(=O)c1c[nH]c2ccccc12 | 4.3 | 3.3 | Dose-dependent effect | 7.4 | – | – | –
COc1ccc2[nH]cc(C(=O)[C@]3(C#N)[C@@H](c4ncc[nH]4)C4CSCN4[C@]34C(=O)Nc3ccc(Cl)cc34)c2c1 (some centres undefined) | 72.1 | 55.2 | Dose-dependent effect | 81.8 | Active | – | Active
N#C[C@@]1(C(=O)c2c[nH]c3ccccc23)[C@@H](c2ncc[nH]2)C2CSCN2[C@]12C(=O)Nc1ccc(Cl)cc12 (some centres undefined) | 13.4 | 6 | Dose-dependent effect | 24 | – | – | –
COc1ccc2[nH]cc(C(=O)[C@]3(C#N)[C@@H](c4ncc[nH]4)CN(C)[C@]34C(=O)Nc3ccccc34)c2c1 | 74.4 | 62.8 | Dose-dependent effect | 83 | – | – | –
N#C[C@@]1(C(=O)c2c[nH]c3ccccc23)[C@@H](c2ncc[nH]2)C2CSCN2[C@]12C(=O)Nc1ccccc12 (some centres undefined) | 79.3 | 59.9 | Dose-dependent effect | 85.6 | Active | – | Active
N#C[C@@]1(C(=O)c2c[nH]c3ccccc23)[C@@H](c2ncc[nH]2)C2CSCN2[C@]12C(=O)Nc1ccc(I)cc12 (some centres undefined) | 56.3 | 24.5 | Dose-dependent effect | 69 | – | – | –
CN1C[C@H](c2ncc[nH]2)[C@@](C#N)(C(=O)c2c[nH]c3ccccc23)[C@@]12C(=O)Nc1ccc(I)cc12 | 6.8 | 5.9 | Dose-dependent effect | 14.9 | – | – | –
COc1ccc2[nH]cc(C(=O)[C@]3(C#N)[C@@H](c4ncc[nH]4)CN(C)[C@]34C(=O)Nc3ccc(F)cc34)c2c1 | 35.6 | 9.9 | Dose-dependent effect | 66.2 | – | – | –
N#C[C@@]1(C(=O)c2c[nH]c3ccccc23)[C@@H](c2ncc[nH]2)C2CSCN2[C@]12C(=O)Nc1ccc(F)cc12 (some centres undefined) | 33.5 | 15.5 | Dose-dependent effect | 66.2 | – | – | –
CN1C[C@H](c2ncc[nH]2)[C@@](C#N)(C(=O)c2c[nH]c3ccccc23)[C@@]12C(=O)Nc1ccc([N+](=O)[O-])cc12 | 33.4 | 8.8 | Dose-dependent effect | 56.6 | – | – | –
CN1C[C@H](c2ncc[nH]2)[C@@](C#N)(C(=O)c2c[nH]c3ccccc23)[C@@]12C(=O)Nc1ccc(Cl)cc12 | 30.9 | 6.9 | Dose-dependent effect | 51.5 | – | – | –
COc1ccc2[nH]cc(C(=O)[C@]3(C#N)[C@@H](c4ncc[nH]4)C4CSCN4[C@]34C(=O)Nc3ccc(Br)cc34)c2c1 (some centres undefined) | 68.4 | 36.2 | Dose-dependent effect | 82.7 | – | – | –
Cc1ccc2c(c1)[C@]1(C(=O)N2)N2CSCC2[C@H](c2ncc[nH]2)[C@@]1(C#N)C(=O)c1c[nH]c2ccccc12 (some centres undefined) | 75.8 | 66.3 | Dose-dependent effect | 84.3 | Active | – | Active
Cc1ccc2c(c1)[C@]1(C(=O)N2)N(C)C[C@H](c2ncc[nH]2)[C@@]1(C#N)C(=O)c1c[nH]c2ccccc12 | 53.5 | 26.7 | Dose-dependent effect | 77.3 | Active | – | Active
COc1ccc2[nH]cc(C(=O)[C@]3(C#N)[C@@H](c4ncc[nH]4)C4CSCN4[C@]34C(=O)N(C)c3ccccc34)c2c1 (some centres undefined) | 68.5 | 52.9 | Dose-dependent effect | 80.1 | – | – | –
COc1ccc2[nH]cc(C(=O)[C@]3(C#N)[C@@H](c4ncc[nH]4)C4CSCN4[C@]34C(=O)Nc3ccc([N+](=O)[O-])cc34)c2c1 (some centres undefined) | 5.1 | 3.3 | Dose-dependent effect | 9 | – | – | –
COc1ccc2[nH]cc(C(=O)[C@]3(C#N)[C@@H](c4ncc[nH]4)CN(C)[C@]34C(=O)Nc3ccc(Cl)cc34)c2c1 | 15.2 | 4.7 | Dose-dependent effect | 23 | – | – | –
COc1ccc2[nH]cc(C(=O)[C@]3(C#N)[C@@H](c4ncc[nH]4)CN(C)[C@]34C(=O)Nc3ccc(I)cc34)c2c1 | 22.2 | 3.7 | Dose-dependent effect | 50.2 | – | – | –
COc1ccc2[nH]cc(C(=O)[C@]3(C#N)[C@@H](c4ncc[nH]4)C4CSCN4[C@]34C(=O)Nc3ccccc34)c2c1 (some centres undefined) | 72.1 | 54.4 | Dose-dependent effect | 83.3 | Active | – | Active
